Screens from PubChem BioAssay.
Sampled rows, rich in hits. Any-hit rate of the full collection: about 4.8%.
Beta apoptosis = beta cell apoptosis inhibition; INS-1E cytokine-induced death, ATP luminescence, 48 h; percent of positive-control rescue, neutral wells zero; protection from apoptosis, % (no concentration beside the values); 0.8% of 300,000 active; AID 435005;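 active = Every replicate reaches about 75%, or at least half do and their mean reaches it too, limit read from the data; inconclusive = At least half of replicates reach the limit but their mean does not; inactive = Under half of replicates reach the limit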;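 also: 0% = cytokine-treated negative control wells and 100% = positive control rescue; higher means more ATP so stronger rescue from cytokine killing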
Efflux pump inh = inhibitors of Candida antifungal efflux pumps expressed in yeast | S. cerevisiae Candida pump triplex, Nile Red efflux | inhibition, % at 10 µM | 0.44% of 330,000 active;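 active = plate passing quality check with inhibition over a set limit, or well fluorescence over plate mean plus 4 SD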;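 also: Nile Red retained in pooled yeast measured as flow cytometry median fluorescence; 0% = buffer negative control and 100% = Enniatin B positive control; higher means more Nile Red kept so more efflux inhibition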
SUMO Mot1 rescue = inhibitors of SUMOylation pathway: yeast Mot1-301 growth rescue. growth rescue, % at 18.8 µM. S. cerevisiae Mot1-301 growth rescue, ATP luminescence, 38.5C; percent above DMSO median, 100 means doubled. AID 2716. 1% of 320,000 active;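 active = every valid replicate shows activation above 250% relative to neutral control wells; inactive = the rest, any valid replicate at or below 250%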;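 also: OY570 slx delta 5 strain wells were the positive control but not used for scaling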
T cruzi inh = blocks replication of Trypanosoma cruzi; 1.4% of 300,000 active; AID 1885; inhibition, % (no concentration beside the values); T. cruzi beta-gal in NIH3T3, luminescence, 90 h;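 active = mean inhibition across valid replicates above about 55%, limit read from the data; inconclusive = mean below that limit but half or more replicates reach it; inactive = mean below it, under half of replicates reach it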;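 also: signal also drops with host cell toxicity which is not excluded here; 0% = plate median of DMSO wells and 100% = zero luminescence signal; higher percent means less beta-gal luminescence so fewer parasites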
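Assay system: NIH/3T3 host cells with β-galactosidase reporter T. cruzi; input: 5,000 host fibroblasts per well; compound: single 50 nL compound addition per well in DMSO; timing: ≥90 h infection period, 3 h prior cell attachment; measured by: GalScreen β-gal luminescence, detergent lysis, 60 min; evaluation: percent inhibition of parasite-derived β-gal signal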
CSC inhib = blocks cancer stem cells | cancer stem cell-like cells viability, luminescence | AID 2717 | inhibition, % at 7.5 µM | 1.1% of 300,000 active; in the data active = inhibition above about 75%; inconclusive = no clear call, values can overlap the other calls; tested in HMLE shEcad cells
WT yeast gro inh = growth inhibition of WT yeast, mitochondrial fusion screen; mitochondrial fusion phenotypic screen, WT strain; inhibition, % at 10 µM; 2.1% of 190,000 active; AID 1362; in the data active = inhibition above about 58%; tested in S. cerevisiae
Numbers without * were called inactive; ? = inconclusive; · = no result given; + = active, no number.

SMILES	Beta apoptosis	Efflux pump inh	SUMO Mot1 rescue	T cruzi inh	CSC inhib	WT yeast gro inh
CC(C)(C)c1cc(C(=O)NNc2ccc(OC(F)(F)F)cc2)n(Cc2ccccc2)n1	6	1	145	39	78*	·
O=C(c1cccn2c(=O)c3cc(Br)ccc3nc12)N1CCN(c2ccccn2)CC1	·	0	10	·	-10	0
CCOC(=O)C1=C(C)N(c2ccc(C)cc2)C(=O)/C1=C\c1ccc(O)c(OC)c1	-10	0	132	-9	0	·
Clc1cccc(Nc2ncnc3ccc(Br)cc23)c1	19	0	184	18	58	73*
CCc1ccc(S(=O)(=O)/N=C2\C=C(Nc3ccc(C(=O)O)cc3)C(=O)c3ccccc32)cc1	103*	0	-21	-8	·	·
O=C(c1ccccc1)C(c1ccccc1)c1ccccc1	3	0	-8	6	10	·
Cc1onc(-c2ccccc2Cl)c1C(=O)Nc1nnc(-c2ccc(F)cc2)s1	-6	0	3	-6	15	51
COc1ccc(C2CC(=O)C=C(NNS(=O)(=O)c3ccc(C)cc3)C2)cc1 (stereo not given)	-1	0	-19	-11	0	-3
CC(=O)Oc1ccc(N2C(=O)C3C(C2=O)C2(C)C=CC3(C)O2)cc1 (stereo not given)	4	0	125	·	1	55
CC(C)Cn1c(=O)[nH]c(=O)c2c(C(F)(F)F)cc(-c3ccccc3)nc21	0	0	79	27	18	·
NCCOc1ccc(C23CC4CC(CC(C4)C2)C3)cc1	24	0	12	-18	-10	97*
CCCCCC(=O)NNC(=S)NC(=O)c1ccc([N+](=O)[O-])cc1	3	0	·	10	·	62*
CC1CCN(C(=O)c2ccccc2SCC(=O)NCC2CCCCC2)CC1	-4	0	-24	4	-6	·
COc1ccc(Nc2ncnc3sccc23)cc1OC	-3	0	6	-7	-4	·
Oc1cccc(/C=N/N2CCN(C3c4ccccc4-c4ccccc43)CC2)c1	-1	0	-6	-4	0	·
COCCN=c1scc(-c2cc(OC)c(OC)c(OC)c2)n1/N=C/c1c(C)[nH]c2ccccc12	4	-1	-11	52	115*	32
CC(=O)Nc1ccc(C(=O)OCC(=O)NCc2ccccc2)cc1	-2	0	-3	-8	25	1
CCCCSc1nc2sc3c(c2c(=O)n1-c1ccccc1)CCN(C)C3	13	0	-21	55*	-11	·
O=C(N/N=C/c1c(O)ccc2ccccc12)c1[nH]ncc1Br	103*	1	-28	25	108*	5
CC(=O)c1cc(-c2ccccc2)n(CCC(=O)NC(C)(C)C)c1C	2	0	5	5	-14	1
COc1ccc(NC(=O)CC23CC4CC(CC(Br)(C4)C2)C3)c(OC)c1	·	0	-12	-13	-2	·
CN1CCN(C(=O)c2ccccc2[N+](=O)[O-])CC1	2	0	13	-13	-8	·
Cn1cc([N+](=O)[O-])c(C(=O)Nc2cc(Oc3ccccc3)cc([N+](=O)[O-])c2)n1	0	0	9	-27	96*	-7
O=C(Nc1cc2c(cc1[N+](=O)[O-])OCCO2)c1cccnc1	2	0	3	·	-16	·
CCOC(=O)C1=C(O)c2ccccc2C(=O)/C1=C\c1ccc(C)cc1	-2	3	280*	·	54	4
SMILES	Beta apoptosis	Efflux pump inh	SUMO Mot1 rescue	T cruzi inh	CSC inhib	WT yeast gro inh
COc1ccc(C2CC(=O)c3c(C)nc(N4CCN(Cc5ccccc5)CC4)nc3C2)cc1OC (stereo not given)	9	0	7	55*	28	-7
Clc1ccc(CNc2nc(CN3CCOCC3)nc3scc(-c4ccccc4)c23)cc1	8	0	44	25	-12	79*
CCN1CCN(c2ccc(NC(=O)c3ccc([N+](=O)[O-])o3)cc2Cl)CC1	·	·	·	91*	·	9
CCCCSc1nc2sc3c(c2c(=O)n1-c1ccc(OC)cc1)CCN(C)C3	·	·	·	49	·	·
CC(/C=C1\SC(=S)N(NC(=O)c2ccc(O)cc2)C1=O)=C\c1ccccc1	6	0	-10	-5	76*	90*
CCOc1cc(CNCCSc2nnnn2C)cc(Br)c1OCc1ccccc1F	2	0	24	68*	21	2
Cc1ccc(-c2cnn3c(N4CCOCC4)cc(C)nc23)cc1	-8	0	357	7	5	·
CC1=CC(C)(C)N(C(=O)CSc2nnc(-c3ccc(C)cc3)o2)c2ccc(C)cc21	82*	0	449	14	·	8
COc1cccc(N/C(SCc2cccc([N+](=O)[O-])c2)=C(/C#N)C(N)=O)c1	3	0	7	67*	28	8
CCOc1ccc(NC(=O)CC2C(=O)N(C)C(=S)N2CCCc2ccccc2)cc1 (stereo not given)	2	0	2	55*	24	14
CC(C)c1ccc(NC(=O)C2CCCCC2C(=O)O)cc1 (stereo not given)	-8	0	+	-10	-14	2
CC[C@H](C)[C@H](NC(N)=O)C(=O)NCCc1ccc(Cl)cc1Cl	·	0	79	-12	-5	0
O=C(c1cc(C2CC2)nc2ccc(Br)cc12)N1N=C(C(F)F)CC1(O)C(F)F (stereo not given)	-7	0	-15	-5	70	74*
FC(F)(F)c1cccc(-c2cc(C3CCNCC3)[nH]n2)c1	·	0	-5	56*	·	·
Cc1cccc(OCCCC(=O)Nc2ccc(N3CCCCC3)cc2)c1C	5	0	9	1	6	61*
Cc1ccc(N/C(SCc2ccccc2C)=C(/C#N)C(=O)NCc2ccco2)cc1C	1	0	3	60*	22	17
COCc1nc2ccccc2n1Cc1c(F)cccc1Cl	-8	0	0	-18	-15	6
O=C(/C=C/c1ccc([N+](=O)[O-])cc1)Oc1ccc(/C=N/NC(=O)c2ccncc2)cc1	-3	0	6	55*	-2	·
Cc1cc(NCCCO)n2nc(-c3cccs3)cc2n1	4	0	239	-14	-7	5
O=c1cc(CN2CCN(Cc3ccccc3)CC2)c2cc(Cl)ccc2o1	·	·	·	43	·	6
Cc1cc(OCc2nc(-c3ccc(NC(=O)c4cccnc4)cc3)no2)ccc1Cl	125*	0	264	-1	-9	4
